Source: ChEMBL document CHEMBL4689842, “EUbOPEN Chemogenomics Library wave 1” (2021)
Where “and” joins values, the source holds several entries; their conditions need not be identical. Identical values can stand only once.

System: U2OS
Assay: Multiplex assay against U2OS
Type: toxicity, cell-based
Details: human
Outline: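 Live cells were stained at seeding with Hoechst33342, BioTracker Green Microtubule Cytoskeleton Dye, MitoTracker Red and Annexin V Alexa Fluor 680. Following compound addition, they were imaged on a CQ1 microscope at 37°C and 5% CO2 and gated by CellPathfinder machine learning into Hoechst high-intensity objects or normal cells, with normal cells split into healthy, pyknosed or fragmented nuclei and pyknosed cells into mitotic or apoptotic. Tubulin, mitochondrial-mass and membrane-permeability phenotypes are per cents of healthy-nucleus cells.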

[1] = 12 h, 1 µM, compound concentration 1 uM, replicate 1
[2] = 12 h, 1 µM, compound concentration 1 uM, replicate 2
[3] = 12 h, 10 µM, compound concentration 10 uM, replicate 1
[4] = 12 h, 10 µM, compound concentration 10 uM, replicate 2
[5] = 24 h, 1 µM, compound concentration 1 uM, replicate 1
[6] = 24 h, 1 µM, compound concentration 1 uM, replicate 2
[7] = 24 h, 10 µM, compound concentration 10 uM, replicate 1
[8] = 24 h, 10 µM, compound concentration 10 uM, replicate 2
[9] = 48 h, 10 µM, compound concentration 10 uM, replicate 1
[10] = 48 h, 10 µM, compound concentration 10 uM, replicate 2

NC(=O)Nc1cc(-c2cccc(F)c2)sc1C(=O)N[C@H]1CCCNC1 [AZD-7762]
Population Apoptotic (%) [1]: 25% | Population Fragmented Nuclei (%) [1]: 7% | Population Hoechst High Intensity Objects (%) [1]: 3% | Population Membrane Permeable-Phenotype (%) [1]: 9% | Population Mitochondria Different-Phenotype (%) [1]: 17% | Population Mitotic Cells (%) [1]: 75% | Population Normal (%) [1]: 96% | Population Pyknosed Nuclei (%) [1]: 10% | Total Cell Count [1]: 157 | Population Apoptotic (%) [2]: 0% | Population Fragmented Nuclei (%) [2]: 8% | Population Healthy Nuclei (%) [2]: 81% | Population Hoechst High Intensity Objects (%) [2]: 15% | Population Membrane Permeable-Phenotype (%) [2]: 13% | Population Mitochondria Different-Phenotype (%) [2]: 10% | Population Mitotic Cells (%) [2]: 100% | Population Normal (%) [2]: 84% | Population Pyknosed Nuclei (%) [2]: 9% | Population Tubulin-Different-Phenotype (%) [2]: 26% | Total Cell Count [2]: 110 | Population Apoptotic (%) [3]: 25% and 43% | Population Fragmented Nuclei (%) [3]: 28% | Population Healthy Nuclei (%) [3]: 28% and 20% | Population Hoechst High Intensity Objects (%) [3]: 3% and 12% | Population Membrane Permeable-Phenotype (%) [3]: 19% and 8% | Population Mitochondria Different-Phenotype (%) [3]: 15% and 20% | Population Mitotic Cells (%) [3]: 74% and 56% | Population Normal (%) [3]: 96% and 87% | Population Pyknosed Nuclei (%) [3]: 49% and 50% | Population Tubulin-Different-Phenotype (%) [3]: 17% and 11% | Total Cell Count [3]: 189 and 194 | Population Apoptotic (%) [4]: 46% and 22% | Population Fragmented Nuclei (%) [4]: 22% and 25% | Population Healthy Nuclei (%) [4]: 25% and 32% | Population Hoechst High Intensity Objects (%) [4]: 5% and 11% | Population Membrane Permeable-Phenotype (%) [4]: 21% and 20% | Population Mitotic Cells (%) [4]: 53% and 77% | Population Normal (%) [4]: 94% and 88% | Population Pyknosed Nuclei (%) [4]: 52% and 41% | Total Cell Count [4]: 79 and 84 | Population Apoptotic (%) [5]: 40% | Population Fragmented Nuclei (%) [5]: 15% | Population Healthy Nuclei (%) [5]: 52% | Population Hoechst High Intensity Objects (%) [5]: 6% | Population Membrane Permeable-Phenotype (%) [5]: 16% | Population Mitochondria Different-Phenotype (%) [5]: 21% | Population Mitotic Cells (%) [5]: 60% | Population Normal (%) [5]: 93% | Population Pyknosed Nuclei (%) [5]: 32% | Population Tubulin-Different-Phenotype (%) [5]: 35% | Total Cell Count [5]: 150 | Population Apoptotic (%) [6]: 37% | Population Fragmented Nuclei (%) [6]: 7% | Population Healthy Nuclei (%) [6]: 51% | Population Hoechst High Intensity Objects (%) [6]: 18% | Population Membrane Permeable-Phenotype (%) [6]: 7% | Population Mitotic Cells (%) [6]: 62% | Population Normal (%) [6]: 81% | Population Pyknosed Nuclei (%) [6]: 40% | Population Tubulin-Different-Phenotype (%) [6]: 34% | Total Cell Count [6]: 97 | Population Apoptotic (%) [7]: 81% and 85% | Population Healthy Nuclei (%) [7]: 7% | Population Hoechst High Intensity Objects (%) [7]: 9% and 10% | Population Mitochondria Different-Phenotype (%) [7]: 46% and 78% | Population Mitotic Cells (%) [7]: 18% and 14% | Population Normal (%) [7]: 90% and 89% | Population Pyknosed Nuclei (%) [7]: 47% and 70% | Total Cell Count [7]: 185 and 189 | Population Apoptotic (%) [8]: 92% and 70% | Population Fragmented Nuclei (%) [8]: 16% and 21% | Population Healthy Nuclei (%) [8]: 16% and 18% | Population Hoechst High Intensity Objects (%) [8]: 20% and 11% | Population Membrane Permeable-Phenotype (%) [8]: 100% and 64% | Population Mitochondria Different-Phenotype (%) [8]: 80% and 57% | Population Normal (%) [8]: 80% and 88% | Population Pyknosed Nuclei (%) [8]: 66% and 59% | Population Tubulin-Different-Phenotype (%) [8]: 90% and 64% | Total Cell Count [8]: 75 and 84 | Population Apoptotic (%) [9]: 95% | Population Fragmented Nuclei (%) [9]: 38% | Population Healthy Nuclei (%) [9]: 1% | Population Hoechst High Intensity Objects (%) [9]: 15% | Population Membrane Permeable-Phenotype (%) [9]: 0% | Population Mitochondria Different-Phenotype (%) [9]: 33% | Population Mitotic Cells (%) [9]: 4% | Population Normal (%) [9]: 84% | Population Pyknosed Nuclei (%) [9]: 59% | Population Tubulin-Different-Phenotype (%) [9]: 33% | Total Cell Count [9]: 188 | Population Apoptotic (%) [10]: 100% | Population Fragmented Nuclei (%) [10]: 16% | Population Healthy Nuclei (%) [10]: 44% | Population Hoechst High Intensity Objects (%) [10]: 21% | Population Membrane Permeable-Phenotype (%) [10]: 100% | Population Mitochondria Different-Phenotype (%) [10]: 92% | Population Mitotic Cells (%) [10]: 0% | Population Normal (%) [10]: 78% | Population Pyknosed Nuclei (%) [10]: 38% | Population Tubulin-Different-Phenotype (%) [10]: 96% | Total Cell Count [10]: 75
